ZTA counter = counter-screen for EBNA-1 inhibitors: inhibitors of Epstein-Barr virus ZTA | P03206 | ZTA-DNA binding, fluorescence polarization | inhibition, % at 11 µM | hit rate 0.15% among 320,000 | AID 2234; in the data active = inhibition above about 33%
procasp7 counter = procaspase-7 activators, primary screen, counter-screen for procaspase-3 activator project, biochemical, absorbance, HTS, human; Caspase-7 (Homo sapiens), P55210; recombinant procaspase-7, Ac-DEVD-pNA absorbance 405 nm; D23A/D198A/D206A triple mutant, cannot self-cleave; scale: DMSO 0, 5 µM enzyme 100; activation, % at 8.5 µM; hit rate 0.093% among 330,000; AID 463210, 2010;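 active = percent activation above the screen-wide mean plus 3 SD, cut at about 25% in these data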
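System: Procaspase-7 triple mutant (PC-7 D3A); measure: % activation from two-timepoint absorbance difference, scaled to controls; times: 1 h compound preincubation, 2 h substrate cleavage, 25 °C; also added: Ac-DEVD-pNA substrate, 400 µM as added; measured by: Epi-absorbance of released pNA at 405 nm, two timepoints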
Apaf-1 inh = inhibitors of human Apaf-1 apoptosome, primary screen, biochemical, DEVD-Rh110 fluorescence, uHTS. Apoptotic protease-activating factor 1 (Homo sapiens), O14727. hit rate 0.71% among 330,000. reconstituted apoptosome caspase-3 activity. inhibition, % at 20 µM; active = inhibition of at least 40% at 20 µM;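 also: plate controls were DMSO wells for no effect and DEVD-CHO caspase inhibitor wells for full effect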
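Material: reconstituted apoptosome with Apaf-1, cytochrome c, caspase-9, procaspase-3, dATP / Buffer or medium: pH 7.5 Hepes buffer with CHAPS, BSA, DTT / Also added: cytochrome c with DEVD-Rh110 / Schedule: compound with Apaf-1, dATP, procaspase-3 30 min, then 50 min reaction, room temperature / Technique: rhodamine 110 fluorescence at Ex 480/Em 540 nm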
procasp3 activ = activators of human procaspase-3 D3A mutant, primary screen, biochemical, absorbance, PC-3 D3A mutant, single concentration; recombinant procaspase-3 D3A, Ac-DEVD-pNA absorbance 405 nm; activation, % at 8.5 µM; hit rate 0.11% among 330,000; AID 463141, 2010; Caspase-3 (Homo sapiens), P42574;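 active = activation above the mean of all tested compounds plus 3 SD, cut at about 21% in these data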;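 also: 0% = DMSO alone and 100% = DMSO wells spiked with extra 5 µM PC-3 D3A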
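Compound: 8.5 µM single point, 0.8% DMSO / Material: Autoprocessing-dead procaspase-3 D3A mutant enzyme / Timing: 1 h preincubation plus 2 h reaction at 25 °C / Medium: Zinc-free HEPES/NaCl buffer with 0.01% Triton X-100 at pH 7.4 / Technique: 405 nm absorbance of p-nitroaniline, reads at 0 and 120 min / Repeats: one well per compound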
EBNA-1 inh = EBNA-1 DNA-binding inhibitors, primary screen, biochemical, fluorescence polarization. inhibition, % at 14.8 µM. hit rate 0.34% among 300,000; in the data active = inhibition above about 28%
GSTO1 counter = inhibitors of recombinant GSTO1, primary screen, counter-screen for RBBP9 inhibitor project, biochemical, fluorescence polarization; activity-based probe fluorescence polarization; Glutathione S-transferase omega-1 (Homo sapiens), P78417; inhibition, % at 5.96 µM; hit rate 1.1% among 300,000;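 active = inhibition above the campaign mean inhibition plus 3 SD, cut at about 35% in these data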;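 also: 0% = GSTO1-1 with DMSO and 100% = wells lacking GSTO1-1 enzyme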
GSTO1 confirm = GSTO1 inhibitor hit confirmation, counter-screen for RBBP9 inhibitor project, biochemical, fluorescence polarization, triplicate; shares compounds with GSTO1 counter; recombinant GSTO1, probe fluorescence polarization; inhibition, % at 5.96 µM; hit rate 54% among 2,400;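 active = inhibition above the primary screen's cutoff, its mean inhibition plus 3 SD, cut at about 35% in these data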;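 also: loss of polarization as inhibitors block binding of rhodamine sulfonate ester activity probe; 0% = GSTO1 with DMSO and 100% = wells lacking GSTO1 enzyme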
GSTO1 recomb ABPP = inhibitors of purified human GSTO1, late-stage follow-up, biochemical, gel ABPP, SE-Rh probe, percent inhibition; shares compounds with GSTO1 counter; recombinant GSTO1, gel ABPP SE-Rh probe fluorescence; inhibition, % at 1 µM; hit rate 30% among 130;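 active = inhibition of the enzyme GSTO1 above about 75%, limit read from the data; inactive = inhibition below that limit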
Starred values were filed as active, the others as inactive; . = no result given. Shown are actives, neighbours in structure and some others; about 1.8% of the full set was active somewhere.

SMILES | ZTA counter | procasp7 counter | Apaf-1 inh | procasp3 activ | EBNA-1 inh | GSTO1 counter | GSTO1 confirm | others
Cc1ccc(OCC(=O)OCC(=O)NC2CC2)cc1C | -24.4 | 4.6 | 11.0 | 10.1 | . | . | .
C/C(=N\Nc1nc2ccccc2c(=O)n1O)c1ccco1 | -10.5 | 10.8 | 8.0 | 11.2 | -19.8 | 67.4* | 24.7
CCOc1ccc(-c2csc(/C(C#N)=C\c3ccc(O)c([N+](=O)[O-])c3)n2)cc1 | 0.0 | 0.6 | 14.6 | 3.7 | -0.9 | 43.1* | 53.9*
O=[N+]([O-])c1ccc(-c2ccc(C=Nc3cccc4ccccc34)o2)cc1 | -1.8 | -16.9 | 46.2* | -18.2 | -11.8 | 62.8* | 5.0
Cc1cc(C(=O)NNC(=O)c2ccc(C)c([N+](=O)[O-])c2)c(C)o1 | . | . | 1.1 | . | . | . | .
O=C(CCn1nnnc1CN1CCOCC1)N1CCC(c2ccccc2F)C1 (configuration not stated) | -20.6 | 7.3 | 3.5 | -2.9 | -6.4 | 9.8 | .
COc1ccc(C2CC(c3cccs3)=NN2C(=O)CCl)cc1OC (configuration not stated) | 5.5 | -7.0 | 14.8 | 5.8 | -13.8 | 90.2* | 96.5*
CCOC(=O)c1nn(-c2ccc(OC)cc2)c(=O)c2c(N)scc12 | -0.5 | -25.2 | 20.5 | -17.0 | 5.6 | 11.3 | .
COc1ccc(-c2[nH]ncc2CN2CCN(Cc3cccs3)CC2)cc1F | -4.4 | 3.5 | -11.4 | -18.8 | 3.7 | 72.4* | 3.8
Cc1cccc([C@@H]2[C@@H]3C(=O)N(Cc4ccccc4)C(=O)[C@@H]3[C@]3(Cc4ccc(Cl)cc4)C(=O)N(c4cccc(Br)c4)C(=O)N23)c1 | 14.2 | 4.2 | 10.8 | 1.6 | -3.2 | 70.5* | 1.7
Cc1ccc(S(=O)(=O)Oc2ccc(/C=C(/NC(=O)c3ccccc3)C(=O)NCC(=O)O)cc2)cc1 | -26.7 | -29.8 | 7.6 | -28.9 | 0.8 | 19.6 | .
O=C(OCn1ncc(Cl)c(Cl)c1=O)c1ccccc1Cl | 13.2 | -3.9 | . | -3.1 | 0.9 | 48.0* | 32.8
N#Cc1ccccc1NC(=O)CSc1ccc([N+](=O)[O-])cn1 | 9.6 | -4.6 | -11.2 | -7.9 | 0.7 | 6.8 | .
C=CC[N@@+]12CC[C@]34c5ccccc5N5/C=C6\C7N(/C=C(\C53)[C@@H](C[C@@H]41)/C(=C/CO)C2)c1ccccc1[C@@]71CC[N@@+]2(CC=C)C/C(=C\CO)[C@@H]6C[C@@H]12 (some centres not stated) | -4.7 | -4.5 | 10.7 | -2.8 | 11.8 | 0.1 | .
Cc1[nH]n(-c2ccccc2)c(=O)c1-c1ccc(Cl)cc1 | 0.2 | -3.4 | 9.6 | 0.0 | 6.5 | 13.2 | .
COC(=O)[C@H](Cc1c[nH]c2ccccc12)NC(=O)CCCc1c[nH]c2ccccc12 | -8.4 | -2.5 | -4.0 | -1.5 | 5.8 | 5.1 | .
O=C1C(=O)N(CCS(=O)(=O)c2ccccc2)c2ccc(Cl)cc21 | -14.6 | -26.1 | 18.9 | -17.4 | 7.9 | 43.5* | 5.6
CC(=O)n1cc(N(C(=O)CCl)c2ccc(Cl)cc2)c2ccccc21 | 12.1 | 7.2 | 12.9 | 4.0 | -3.8 | 82.1* | 84.2* | GSTO1 recomb ABPP=82.0*
CC(C)(C)C(=O)NC(c1ccccc1)c1c(O)ccc2ccccc12 (configuration not stated) | 5.6 | 5.9 | 18.6 | -3.4 | 3.5 | 52.7* | 6.2
O=C(/C=C/c1ccc(O)c(O)c1)NC(=O)c1ccccc1O | -2.4 | -4.1 | -8.8 | 0.4 | -3.2 | 55.4* | 32.5

Screening results as filed in PubChem BioAssay.
